Measurements taken from ChEMBL document CHEMBL3797163, “Tryptic Stability of Synthetic Bactenecin Derivatives Is Determined by the Side Chain Length of Cationic Residues and the Peptide Conformation” (J Med Chem, 2016).
Values after ≈ are worked out from the molar mass of the structure shown. Square brackets hold non-standard residues; d marks the D form. Peptide text beside a SMILES is read from it. hArg = N=C(N)NCCCC[C@H](N)C(=O)O; Orn = NCCC[C@H](N)C(=O)O; Dab = NCC[C@H](N)C(=O)O

Legend:
[1] = Stability of compound assessed as bovine trypsin mediated degradation at 2 to 5 mM after 2 hrs by HPLC/MS analysis; assay type: ADME, Bos taurus; settings: cattle, isolated protein, 5000 µM
Summary of the method: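 Bovine pancreatic trypsin (salt-free) was freshly dissolved at 1 mg per 50 mL in 0.1 M NH4HCO3, pH 8.2, and added to peptide, which was diluted from 2˗5 mM stocks to a final 60 µM. Reactions were shaken at 37 °C and sampled at 2 h and 24 h. Aliquots were quenched with acetic acid/TFA and analysed by RP-HPLC (C18, 220 nm) and direct-injection ESI-MS. No-enzyme samples served as controls.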

Acinetobacter baumannii = assay: Antimicrobial activity against Acinetobacter baumannii ATCC 17978 incubated overnight by microdilution method; assay type: functional
Summary of the method: (§1)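 Broth microdilution in Mueller-Hinton broth. Peptides were serially diluted 2-fold in water at twice the final concentration, then mixed 1:1 with bacteria in 2× MHB to a final 2˗7 × 10^5 CFU/mL. Plates were incubated overnight at 37 °C. MIC was taken as the lowest concentration showing no growth.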

Bacillus subtilis = assay: Antimicrobial activity against Bacillus subtilis C626 incubated overnight by microdilution method; assay type: functional; summary of the method: as §1
Escherichia coli = assay: Antimicrobial activity against Escherichia coli O157:H7 incubated overnight by microdilution method; assay type: functional
Summary of the method: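 Broth microdilution in Mueller-Hinton broth. Peptides were serially diluted twofold in water at 2× final concentration and mixed 1:1 with bacteria in 2× MHB, giving a final inoculum of 2-7 × 10^5 CFU/mL. Plates were incubated overnight at 37 °C. MIC was read as the lowest concentration with no visible growth.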

Staphylococcus aureus = assay: Antimicrobial activity against Staphylococcus aureus C622 incubated overnight by microdilution method; assay type: functional; summary of the method: as §1

Row | Structure (SMILES) | Stability [1] | MIC (Acinetobacter baumannii) | MIC (Bacillus subtilis) | MIC (Escherichia coli) | MIC (Staphylococcus aureus)
1 | CC[C@@H](C)[C@@H](NC(=O)[C@@H](Cc1c[nH]c2ccccc12)NC(=O)[C@@H](CCCCN)NC(=O)[C@@H](Cc1c[nH]c2ccccc12)NC(=O)[C@@H](Cc1c[nH]c2ccccc12)NC(=O)[C@@H](CCCNC(=N)N)NC(=O)[C@H](N)CCCCN)C(=O)N[C@H](CCCNC(=N)N)C(=O)N[C@H](Cc1c[nH]c2ccccc12)C(N)=O | Stable | – | – | – | –
2 | N=C(N)NCCC[C@H](NC(=O)[C@H](CCCNC(=N)N)NC(=O)[C@H](Cc1c[nH]c2ccccc12)NC(=O)[C@H](Cc1c[nH]c2ccccc12)NC(=O)[C@H](CCCCN)NC(=O)[C@H](Cc1c[nH]c2ccccc12)NC(=O)[C@H](Cc1c[nH]c2ccccc12)NC(=O)[C@H](CCCNC(=N)N)NC(=O)[C@@H](N)CCCCN)C(N)=O | Unstable | 40 µM (≈ 59.5 µg/mL) | 40 µM (≈ 59.5 µg/mL) | 2.5 µM (≈ 3.72 µg/mL) | 5 µM (≈ 7.43 µg/mL)
3 | CC[C@H](C)[C@H](NC(=O)[C@H](Cc1c[nH]c2ccccc12)NC(=O)[C@H](CCCCN)NC(=O)[C@H](Cc1c[nH]c2ccccc12)NC(=O)[C@H](Cc1c[nH]c2ccccc12)NC(=O)[C@H](CCCNC(=N)N)NC(=O)[C@@H](N)CCCCN)C(=O)N[C@@H](CCCNC(=N)N)C(=O)N[C@@H](Cc1c[nH]c2ccccc12)C(N)=O | Unstable | 5 µM (≈ 7.22 µg/mL) | 20 µM (≈ 28.9 µg/mL) | 1.25 µM (≈ 1.8 µg/mL) | 5 µM (≈ 7.22 µg/mL)
4 | N=C(N)NCCC[C@@H](N)C(=O)N[C@H](CCCNC(=N)N)C(=O)N[C@H](Cc1c[nH]c2ccccc12)C(=O)N[C@H](Cc1c[nH]c2ccccc12)C(=O)N[C@H](CCCCN)C(=O)N[C@H](Cc1c[nH]c2ccccc12)C(=O)N[C@H](Cc1c[nH]c2ccccc12)C(=O)N[C@H](CCCNC(=N)N)C(=O)N[C@H](CCCCN)C(N)=O | Stable | – | 20 µM (≈ 29.7 µg/mL) | 1.25 µM (≈ 1.86 µg/mL) | 5 µM (≈ 7.43 µg/mL)
5 | N=C(N)NCCC[C@@H](NC(=O)[C@@H](CCCNC(=N)N)NC(=O)[C@@H](Cc1c[nH]c2ccccc12)NC(=O)[C@@H](Cc1c[nH]c2ccccc12)NC(=O)[C@@H](CCCCN)NC(=O)[C@@H](Cc1c[nH]c2ccccc12)NC(=O)[C@@H](Cc1c[nH]c2ccccc12)NC(=O)[C@@H](CCCNC(=N)N)NC(=O)[C@H](N)CCCCN)C(N)=O | Stable | 20 µM (≈ 29.7 µg/mL) | 20 µM (≈ 29.7 µg/mL) | 1.25 µM (≈ 1.86 µg/mL) | 5 µM (≈ 7.43 µg/mL)
6 | CC[C@@H](C)[C@@H](NC(=O)[C@@H](CCCNC(=N)N)NC(=O)[C@H](N)Cc1c[nH]c2ccccc12)C(=O)N[C@H](Cc1c[nH]c2ccccc12)C(=O)N[C@H](CCCCN)C(=O)N[C@H](Cc1c[nH]c2ccccc12)C(=O)N[C@H](Cc1c[nH]c2ccccc12)C(=O)N[C@H](CCCNC(=N)N)C(=O)N[C@H](CCCCN)C(N)=O | Stable | – | – | – | –
7 | CN[C@@H](CC(C)C)C(=O)N[C@H]1C(=O)N[C@@H](CC(N)=O)C(=O)N[C@H]2C(=O)N[C@H]3C(=O)N[C@H](C(=O)N[C@@H](C(=O)O)c4cc(O)cc(O)c4-c4cc3ccc4O)[C@H](O)c3ccc(c(Cl)c3)Oc3cc2cc(c3O[C@H]2O[C@@H](CO)[C@H](O)[C@@H](O)[C@@H]2O[C@@H]2C[C@@](C)(N)[C@@H](O)[C@@H](C)O2)Oc2ccc(cc2Cl)[C@H]1O | – | > 32 µM | 1 µM (≈ 1.45 µg/mL) | > 32 µM | 1 µM (≈ 1.45 µg/mL)
8 | N=C(N)NCCCC[C@H](NC(=O)[C@H](CCCCNC(=N)N)NC(=O)[C@H](Cc1c[nH]c2ccccc12)NC(=O)[C@@H](Cc1c[nH]c2ccccc12)NC(=O)[C@@H](CCCN)NC(=O)[C@@H](Cc1c[nH]c2ccccc12)NC(=O)[C@H](Cc1c[nH]c2ccccc12)NC(=O)[C@H](CCCCNC(=N)N)NC(=O)[C@H](N)CCCN)C(N)=O | Unstable | 40 µM (≈ 60 µg/mL) | 40 µM (≈ 60 µg/mL) | 2.5 µM (≈ 3.75 µg/mL) | 5 µM (≈ 7.5 µg/mL)
9 | N=C(N)NCCCC[C@H](NC(=O)[C@H](CCCCNC(=N)N)NC(=O)[C@H](Cc1c[nH]c2ccccc12)NC(=O)[C@@H](Cc1c[nH]c2ccccc12)NC(=O)[C@@H](CCN)NC(=O)[C@@H](Cc1c[nH]c2ccccc12)NC(=O)[C@H](Cc1c[nH]c2ccccc12)NC(=O)[C@@H](CCCCNC(=N)N)NC(=O)[C@@H](N)CCN)C(N)=O | Unstable | 40 µM (≈ 58.9 µg/mL) | 40 µM (≈ 58.9 µg/mL) | 2.5 µM (≈ 3.68 µg/mL) | 5 µM (≈ 7.36 µg/mL)
10 | N=C(N)NCCCC[C@H](NC(=O)[C@@H](CCCCNC(=N)N)NC(=O)[C@H](Cc1c[nH]c2ccccc12)NC(=O)[C@H](Cc1c[nH]c2ccccc12)NC(=O)[C@H](CCCCNC(=N)N)NC(=O)[C@H](Cc1c[nH]c2ccccc12)NC(=O)[C@@H](Cc1c[nH]c2ccccc12)NC(=O)[C@@H](CCCCNC(=N)N)NC(=O)[C@@H](N)CCCCNC(=N)N)C(N)=O | Unstable | 20 µM (≈ 32.3 µg/mL) | 10 µM (≈ 16.1 µg/mL) | 2.5 µM (≈ 4.03 µg/mL) | 2.5 µM (≈ 4.03 µg/mL)
11 | CC[C@H](C)[C@H](NC(=O)[C@H](Cc1c[nH]c2ccccc12)NC(=O)[C@H](CCCNC(=N)N)NC(=O)[C@H](Cc1c[nH]c2ccccc12)NC(=O)[C@H](Cc1c[nH]c2ccccc12)NC(=O)[C@H](CCCCN)NC(=O)[C@@H](N)CCCNC(=N)N)C(=O)N[C@@H](CCCCN)C(=O)N[C@@H](Cc1c[nH]c2ccccc12)C(N)=O (H-RKWWRWIKW-NH2) | Unstable | 5 µM (≈ 7.22 µg/mL) | 20 µM (≈ 28.9 µg/mL) | 1.25 µM (≈ 1.8 µg/mL) | 2.5 µM (≈ 3.61 µg/mL)
12 | N=C(N)NCCC[C@H](NC(=O)[C@H](Cc1c[nH]c2ccccc12)NC(=O)[C@H](Cc1c[nH]c2ccccc12)NC(=O)[C@H](CCCCN)NC(=O)[C@@H](N)CCCNC(=N)N)C(=O)N[C@@H](Cc1c[nH]c2ccccc12)C(=O)N[C@@H](Cc1c[nH]c2ccccc12)C(=O)N[C@@H](CCCCN)C(=O)N[C@@H](CCCCN)C(N)=O (H-RKWWRWWKK-NH2) | Unstable | > 40 µM | > 40 µM | 2.5 µM (≈ 3.65 µg/mL) | 10 µM (≈ 14.6 µg/mL)
13 | CC[C@H](C)[C@H](NC(=O)[C@H](Cc1c[nH]c2ccccc12)NC(=O)[C@H](CCN)NC(=O)[C@H](Cc1c[nH]c2ccccc12)NC(=O)[C@H](Cc1c[nH]c2ccccc12)NC(=O)[C@H](CCN)NC(=O)[C@@H](N)CCN)C(=O)N[C@@H](CCN)C(=O)N[C@@H](Cc1c[nH]c2ccccc12)C(N)=O (H-[Dab][Dab]WW[Dab]WI[Dab]W-NH2) | Unstable | 5 µM (≈ 6.38 µg/mL) | 10 µM (≈ 12.8 µg/mL) | 2.5 µM (≈ 3.19 µg/mL) | 2.5 µM (≈ 3.19 µg/mL)
14 | NCC[C@H](NC(=O)[C@H](CCN)NC(=O)[C@H](Cc1c[nH]c2ccccc12)NC(=O)[C@H](Cc1c[nH]c2ccccc12)NC(=O)[C@H](CCN)NC(=O)[C@H](Cc1c[nH]c2ccccc12)NC(=O)[C@H](Cc1c[nH]c2ccccc12)NC(=O)[C@H](CCN)NC(=O)[C@@H](N)CCN)C(N)=O (H-[Dab][Dab]WW[Dab]WW[Dab][Dab]-NH2) | Stable | 80 µM (≈ 101 µg/mL) | 20 µM (≈ 25.2 µg/mL) | 2.5 µM (≈ 3.16 µg/mL) | 5 µM (≈ 6.31 µg/mL)
15 | CC[C@H](C)[C@H](NC(=O)[C@H](Cc1c[nH]c2ccccc12)NC(=O)[C@H](CCN)NC(=O)[C@H](Cc1c[nH]c2ccccc12)NC(=O)[C@H](Cc1c[nH]c2ccccc12)NC(=O)[C@H](CCCCNC(=N)N)NC(=O)[C@@H](N)CCN)C(=O)N[C@@H](CCCCNC(=N)N)C(=O)N[C@@H](Cc1c[nH]c2ccccc12)C(N)=O (H-[Dab][hArg]WW[Dab]WI[hArg]W-NH2) | Unstable | 5 µM (≈ 7.08 µg/mL) | 20 µM (≈ 28.3 µg/mL) | 1.25 µM (≈ 1.77 µg/mL) | 5 µM (≈ 7.08 µg/mL)
16 | CC[C@H](C)[C@H](NC(=O)[C@H](Cc1c[nH]c2ccccc12)NC(=O)[C@H](CCCN)NC(=O)[C@H](Cc1c[nH]c2ccccc12)NC(=O)[C@H](Cc1c[nH]c2ccccc12)NC(=O)[C@H](CCCN)NC(=O)[C@@H](N)CCCN)C(=O)N[C@@H](CCCN)C(=O)N[C@@H](Cc1c[nH]c2ccccc12)C(N)=O (H-[Orn][Orn]WW[Orn]WI[Orn]W-NH2) | Unstable | 10 µM (≈ 13.3 µg/mL) | 10 µM (≈ 13.3 µg/mL) | 1.25 µM (≈ 1.66 µg/mL) | 5 µM (≈ 6.66 µg/mL)
17 | NCCC[C@H](NC(=O)[C@H](CCCN)NC(=O)[C@H](Cc1c[nH]c2ccccc12)NC(=O)[C@H](Cc1c[nH]c2ccccc12)NC(=O)[C@H](CCCN)NC(=O)[C@H](Cc1c[nH]c2ccccc12)NC(=O)[C@H](Cc1c[nH]c2ccccc12)NC(=O)[C@H](CCCN)NC(=O)[C@@H](N)CCCN)C(N)=O (H-[Orn][Orn]WW[Orn]WW[Orn][Orn]-NH2) | Unstable | > 80 µM | 40 µM (≈ 53.3 µg/mL) | 2.5 µM (≈ 3.33 µg/mL) | 20 µM (≈ 26.7 µg/mL)
18 | CC[C@H](C)[C@H](NC(=O)[C@H](Cc1c[nH]c2ccccc12)NC(=O)[C@H](CCCN)NC(=O)[C@H](Cc1c[nH]c2ccccc12)NC(=O)[C@H](Cc1c[nH]c2ccccc12)NC(=O)[C@H](CCCCNC(=N)N)NC(=O)[C@@H](N)CCCN)C(=O)N[C@@H](CCCCNC(=N)N)C(=O)N[C@@H](Cc1c[nH]c2ccccc12)C(N)=O (H-[Orn][hArg]WW[Orn]WI[hArg]W-NH2) | Unstable | 5 µM (≈ 7.22 µg/mL) | 20 µM (≈ 28.9 µg/mL) | 1.25 µM (≈ 1.8 µg/mL) | 5 µM (≈ 7.22 µg/mL)
19 | CC[C@H](C)[C@H](NC(=O)[C@H](Cc1c[nH]c2ccccc12)NC(=O)[C@H](CCCCNC(=N)N)NC(=O)[C@H](Cc1c[nH]c2ccccc12)NC(=O)[C@H](Cc1c[nH]c2ccccc12)NC(=O)[C@H](CCCCNC(=N)N)NC(=O)[C@@H](N)CCCCNC(=N)N)C(=O)N[C@@H](CCCCNC(=N)N)C(=O)N[C@@H](Cc1c[nH]c2ccccc12)C(N)=O (H-[hArg][hArg]WW[hArg]WI[hArg]W-NH2) | Unstable | 5 µM (≈ 7.78 µg/mL) | 5 µM (≈ 7.78 µg/mL) | 2.5 µM (≈ 3.89 µg/mL) | 2.5 µM (≈ 3.89 µg/mL)
